Experimental data taken from ChEMBL document CHEMBL3792330, “Designed Glycopeptidomimetics Disrupt Protein-Protein Interactions Mediating Amyloid β-Peptide Aggregation and Restore Neuroblastoma Cell Viability” (J Med Chem, 2016).
Calls of active or inactive are those of the source. The rule behind the calls is not given here. *1 amine or outer side, *2 acyl side, *3 side chain or, on linkers, in order; H or OH if unused. Where a SMILES comes first, the peptide text is derived from it. [ ]: non-standard residue; d: D form. X1 = O=C(CCOC[C@H]1O[C@@H](OCCCN[*:1])[C@H](O)[C@@H](O)[C@@H]1O)[*:2]

Assays:
[1] = molecular target: Amyloid-beta precursor protein (Homo sapiens) (UniProt P05067); assay: Inhibition of amyloid beta (1 to 42) (unknown origin) fibril formation assessed as extension of aggregation half life at compound/protein ratio of 10/1 after 42 hrs by ThT fluorescence assay relative to control; set-up: Activity: scale not given: the % may be the effect or the level left
Amyloid-beta precursor protein (Homo sapiens), sequence (P05067 whole entry): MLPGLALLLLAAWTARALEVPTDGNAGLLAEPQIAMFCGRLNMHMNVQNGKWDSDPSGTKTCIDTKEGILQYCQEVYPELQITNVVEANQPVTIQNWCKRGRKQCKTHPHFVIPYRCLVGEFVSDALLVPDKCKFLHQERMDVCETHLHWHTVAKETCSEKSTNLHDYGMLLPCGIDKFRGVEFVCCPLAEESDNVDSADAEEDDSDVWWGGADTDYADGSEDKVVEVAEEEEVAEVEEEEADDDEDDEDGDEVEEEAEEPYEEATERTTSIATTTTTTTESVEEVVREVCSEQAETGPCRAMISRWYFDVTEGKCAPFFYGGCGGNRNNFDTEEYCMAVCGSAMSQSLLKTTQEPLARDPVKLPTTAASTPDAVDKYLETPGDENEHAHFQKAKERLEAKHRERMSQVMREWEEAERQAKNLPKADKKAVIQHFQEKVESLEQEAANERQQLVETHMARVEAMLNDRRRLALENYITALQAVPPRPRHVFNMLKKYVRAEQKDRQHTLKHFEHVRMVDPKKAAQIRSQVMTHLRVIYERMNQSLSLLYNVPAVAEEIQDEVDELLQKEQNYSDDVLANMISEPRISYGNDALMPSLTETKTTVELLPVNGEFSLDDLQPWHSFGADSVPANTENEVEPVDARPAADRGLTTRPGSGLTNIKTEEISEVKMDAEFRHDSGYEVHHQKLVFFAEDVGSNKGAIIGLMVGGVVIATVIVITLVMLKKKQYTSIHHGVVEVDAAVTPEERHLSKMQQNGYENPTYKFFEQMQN
Summary of the method: (§1)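 Aβ1-42 (1 mM in 1% ammonia, diluted in buffer) added to a final 10 μM into 40 μM ThT in 10 mM Tris-HCl, 100 mM NaCl pH 7.4, with compound at 100, 50, 10 or 1 μM (0.5% DMSO), at room temperature. Ex/em 440/485 nm read for 42 h, in duplicate or triplicate, 2–4 runs. t1/2 and plateau F expressed relative to Aβ alone.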

[2] = molecular target: Amyloid-beta precursor protein (Homo sapiens) (UniProt P05067); assay: Inhibition of amyloid beta (1 to 42) (unknown origin) fibril formation assessed as decrease in fluorescence plateau at compound/protein ratio of 10/1 after 42 hrs by ThT fluorescence assay relative to control; conditions: concentration not given here; summary of the method: as §1
[3] = molecular target: Amyloid-beta precursor protein (Homo sapiens) (UniProt P05067); assay: Inhibition of amyloid beta (1 to 42) (unknown origin) fibril formation assessed as extension of aggregation half life at compound/protein ratio of 1/1 after 42 hrs by ThT fluorescence assay relative to control; set-up: Activity: scale not given: the % may be the effect or the level left; summary of the method: as §1
[4] = molecular target: Amyloid-beta precursor protein (Homo sapiens) (UniProt P05067); assay: Inhibition of amyloid beta (1 to 42) (unknown origin) fibril formation assessed as decrease in fluorescence plateau at compound/protein ratio of 1/1 after 42 hrs by ThT fluorescence assay relative to control; summary of the method: as §1
[5] = tested on: SH-SY5Y; assay: Neuroprotective activity against amyloid beta (1 to 42)-induced toxicity in human SH-SY5Y cells assessed as cell viability at 0.25 to 5 uM after 24 hrs by MTS assay; type: functional, cell-based
Summary of the method: (§2)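 Aβ1-42 at 50 μM in sterile PBS pre-incubated 24 h at room temperature with 1, 5, 10 or 50 μM compound, then diluted 1:10 (5 μM Aβ final) onto SH-SY5Y cells. Cells seeded at 20 000/well in low-serum Optimem, 37 °C, 5% CO2, 24 h. Exposure a further 24 h in quadruplicate. MTS viability or LDH release read; assays repeated twice.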

[6] = molecular target: Amyloid-beta precursor protein (Homo sapiens) (UniProt P05067); assay: Binding affinity to amyloid beta (1 to 42) (unknown origin) by SPR analysis
Summary of the method: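 Aβ1-42 (0.05 μM in 10 mM sodium acetate pH 4.6) amine-coupled to an EDC/NHS-activated gold chip, then rinsed with 0.1% NH4OH to leave mainly monomer. Analytes in 150 mM PBS with 2% DMSO were injected at 12.5–200 μM for 1 min at 80 μL/min. DMSO solvent correction applied and the ethanolamine-blocked blank channel subtracted. Regeneration with 0.1% NH4OH.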

[7] = tested on: SH-SY5Y; assay: Neuroprotective activity against amyloid beta (1 to 42)-induced membrane damage in human SH-SY5Y cells at 0.1 to 5 uM after 24 hrs by LDH assay; type: functional, cell-based; summary of the method: as §2
[8] = tested on: Plasma; assay: Metabolic stability in 10% human plasma assessed as drug degradation at 1 uM after 24 hrs by HPLC analysis; type: ADME, cell-free
Summary of the method: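 Compounds taken from 40 μM DMSO stock to 1 μM in 10% human plasma/90% sterile PBS, held 24 h at 37 °C. Analysed by C18 HPLC with a 0–80% gradient (A: 0.1% TFA in water; B: 0.05% TFA in acetonitrile).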

[9] = molecular target: Amyloid-beta precursor protein (Homo sapiens) (UniProt P05067); assay: Inhibition of amyloid beta (1 to 42) (unknown origin) aggregation assessed as appearance of glubular aggregation at compound/protein ratio of 1/1 after 42 hrs by transmission electron microscopy
Summary of the method: (§3)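 Samples prepared as for ThT: Aβ1-42 at 10 μM in 10 mM Tris-HCl, 100 mM NaCl pH 7.4, with or without compound at 10 or 100 μM. After 42 h, adsorbed 2 min onto carbon grids and negatively stained 45 s with 2% uranyl acetate. Imaged by TEM at 80 kV.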

[10] = molecular target: Amyloid-beta precursor protein (Homo sapiens) (UniProt P05067); assay: Inhibition of amyloid beta (1 to 42) (unknown origin) fibril formation assessed as extension of aggregation half life at compound/protein ratio of 0.1/1 after 42 hrs by ThT fluorescence assay relative to control; summary of the method: as §1
[11] = tested on: SH-SY5Y; assay: Neuroprotective activity against amyloid beta (1 to 42)-induced toxicity in human SH-SY5Y cells assessed as reduction of cell death at 0.1 equiv after 24 hrs by MTS assay; type: functional; set-up: scale not given: the % may be the effect or the level left
Summary of the method: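 SH-SY5Y cells seeded at 20 000/well in low-serum Optimem, 24 h at 37°C, 5% CO2. Aβ1-42 at 50 μM in sterile PBS pre-incubated 24 h at room temperature with 1, 5, 10 or 50 μM inhibitor, or without inhibitor. The mix was diluted 1:10 into Optimem (5 μM Aβ final) and added to cells in quadruplicate. After a further 24 h, viability was read by MTS. Assay run twice.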

[12] = molecular target: T1, Islet amyloid polypeptide (Homo sapiens) (UniProt P10997); assay: Inhibition of human IAPP fibril formation assessed as decrease in final fluorescence intensity at compound/protein ratio of 10/1 by ThT fluorescence assay
T1 sequence (whole entry): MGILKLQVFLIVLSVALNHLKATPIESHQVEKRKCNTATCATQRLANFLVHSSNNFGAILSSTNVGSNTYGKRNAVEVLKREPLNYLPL

[13] = molecular target: Amyloid-beta precursor protein (Homo sapiens) (UniProt P05067); assay: Inhibition of amyloid beta (1 to 42) (unknown origin) fibril formation at compound/protein ratio of 10/1, 1/1, 0.1/1 […] by ThT fluorescence assay
[14] = molecular target: Amyloid-beta precursor protein (Homo sapiens) (UniProt P05067); assay: Inhibition of amyloid beta (1 to 42) (unknown origin) aggregation assessed as appearance of less dense fiber at compound/protein ratio of 1/1 after 42 hrs by uranyl acetate staining-based transmission electron microscopy; summary of the method: as §3
[15] = molecular target: Amyloid-beta precursor protein (Homo sapiens) (UniProt P05067); assay: Inhibition of amyloid beta (1 to 42) (unknown origin) aggregation assessed as scattered, short and scarce fiber formation at compound/protein ratio of 10/1 after 42 hrs by uranyl acetate staining-based transmission electron microscopy; summary of the method: as §3
[16] = molecular target: T1, Islet amyloid polypeptide (Homo sapiens); assay: Inhibition of human IAPP fibril formation assessed as increase of aggregation half life at compound/protein ratio of 10/1 by ThT fluorescence assay
[17] = molecular target: Amyloid-beta precursor protein (Homo sapiens) (UniProt P05067); assay: Inhibition of amyloid beta (1 to 42) (unknown origin) fibril formation assessed as decrease in fluorescence plateau at compound/protein ratio of 0.1/1 after 42 hrs by ThT fluorescence assay relative to control; conditions: concentration not given here; summary of the method: as §1
[18] = molecular target: Amyloid-beta precursor protein (Homo sapiens) (UniProt P05067); assay: Inhibition of amyloid beta (1 to 42) (unknown origin) aggregation after 42 hrs by uranyl acetate staining-based transmission electron microscopy; summary of the method: as §3
[19] = molecular target: Amyloid-beta precursor protein (Homo sapiens) (UniProt P05067); assay: Inhibition of amyloid beta (1 to 42) (unknown origin) fibril formation after 42 hrs by ThT fluorescence assay; summary of the method: as §1

Row | Compound | Activity [1] | inhibition [2] | Activity [3] | inhibition [4] | Activity [5] | Activity [6] | Activity [7] | Stability [8] | further results
1 | COc1ccc(NC(C)=O)cc1C(=O)NNC(=O)[C@@H](NC(=O)CCOC[C@H]1OC(OCCCNC(=O)[C@@H](NC(=O)[C@H](C)NC(=O)OC(C)(C)C)C(C)C)[C@H](O)[C@@H](O)[C@@H]1O)C(C)C (stereo partly specified) | 379% | 41% | 138% | inactive |  |  |  |  | 
2 | COC(=O)[C@H](CC(C)C)NC(=O)[C@@H](NC(=O)CCOC[C@H]1O[C@@H](OCCCNC(=O)[C@@H](NC(=O)[C@H](C)N)C(C)C)[C@H](O)[C@@H](O)[C@@H]1O)C(C)C (H-AV[X1]VL-OMe) | 280% | 56% |  | inactive | Active | Dose-dependent effect | Active | Unstable | inhibition [3]: inactive
3 | COc1ccc(NC(C)=O)cc1C(=O)NNC(=O)[C@H](CCCCN)NC(=O)CCOC[C@H]1OC(OCCCNC(=O)[C@@H](NC(=O)[C@H](C)N)C(C)C)[C@H](O)[C@@H](O)[C@@H]1O (mixture of isomers) |  | 87% | 148% |  | Active | Dose-dependent effect | Active | Stable | inhibition [1]: Active; inhibition [9]: Active; inhibition [10]: inactive; Activity [11]: 75%; inhibition [12]: inactive; inhibition [13]: Active; inhibition ([4]; concentration not given here): 29%; inhibition [14]: Active; inhibition [15]: Active; inhibition [16]: inactive; inhibition [17]: 23%
4 | COc1ccc(NC(C)=O)cc1C(=O)NNC(=O)[C@@H](NC(=O)CCOC[C@H]1OC(OCCCNC(=O)[C@@H](NC(=O)[C@H](C)N)C(C)C)[C@H](OCc2ccccc2)[C@@H](OCc2ccccc2)[C@@H]1OCc1ccccc1)C(C)C (mixture of isomers) |  |  |  |  |  |  |  |  | inhibition [18]: inactive; inhibition [19]: inactive
